From ChEMBL document CHEMBL4325904 (Eur J Med Chem, 2019)
pIC50: −log10 of the molar value. Active and inactive are the calls of the source. The rule behind the calls is not given here.

Tests used:
Homo sapiens [1] = species: Homo sapiens; assay: Selectivity ratio of IC50 for recombinant C-terminal His-tagged human HDAC5 (656 to 1122 residues) to IC50 for recombinant N-terminal GST-tagged human HDAC6 (1 to 1215 residues)
Histone deacetylase 2 = Histone deacetylase 2 (Homo sapiens, UniProt Q92769); assay: Inhibition of recombinant full length C-terminal GST-tagged human HDAC2 (1 to 488 residues) expressed in insect cells using RHK-K(Ac)-AMC as substrate by fluorimetric assay
Sequence of Histone deacetylase 2 (Q92769 whole entry, the tested form may be a part): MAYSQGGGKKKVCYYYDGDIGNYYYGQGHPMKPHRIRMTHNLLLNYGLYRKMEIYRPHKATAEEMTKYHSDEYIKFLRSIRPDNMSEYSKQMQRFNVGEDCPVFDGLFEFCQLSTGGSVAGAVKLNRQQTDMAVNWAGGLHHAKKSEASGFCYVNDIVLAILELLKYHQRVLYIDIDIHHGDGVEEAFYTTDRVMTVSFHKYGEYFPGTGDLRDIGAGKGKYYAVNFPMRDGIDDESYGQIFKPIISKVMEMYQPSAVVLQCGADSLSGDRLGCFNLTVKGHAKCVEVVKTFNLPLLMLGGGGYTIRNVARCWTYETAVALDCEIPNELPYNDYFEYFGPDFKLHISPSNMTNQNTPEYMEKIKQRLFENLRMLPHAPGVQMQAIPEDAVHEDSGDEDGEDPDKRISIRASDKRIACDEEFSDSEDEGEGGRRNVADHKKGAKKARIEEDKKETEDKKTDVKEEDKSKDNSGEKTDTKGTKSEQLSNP

[2] = molecular target: T1, Protein deacetylase HDAC6 (Homo sapiens, UniProt Q9UBN7); assay: Inhibition of recombinant N-terminal GST-tagged human HDAC6 (1 to 1215 residues) expressed in Baculovirus infected insect cells using RHKK-Ac as substrate by fluorimetric assay
T1 sequence (Q9UBN7 whole entry): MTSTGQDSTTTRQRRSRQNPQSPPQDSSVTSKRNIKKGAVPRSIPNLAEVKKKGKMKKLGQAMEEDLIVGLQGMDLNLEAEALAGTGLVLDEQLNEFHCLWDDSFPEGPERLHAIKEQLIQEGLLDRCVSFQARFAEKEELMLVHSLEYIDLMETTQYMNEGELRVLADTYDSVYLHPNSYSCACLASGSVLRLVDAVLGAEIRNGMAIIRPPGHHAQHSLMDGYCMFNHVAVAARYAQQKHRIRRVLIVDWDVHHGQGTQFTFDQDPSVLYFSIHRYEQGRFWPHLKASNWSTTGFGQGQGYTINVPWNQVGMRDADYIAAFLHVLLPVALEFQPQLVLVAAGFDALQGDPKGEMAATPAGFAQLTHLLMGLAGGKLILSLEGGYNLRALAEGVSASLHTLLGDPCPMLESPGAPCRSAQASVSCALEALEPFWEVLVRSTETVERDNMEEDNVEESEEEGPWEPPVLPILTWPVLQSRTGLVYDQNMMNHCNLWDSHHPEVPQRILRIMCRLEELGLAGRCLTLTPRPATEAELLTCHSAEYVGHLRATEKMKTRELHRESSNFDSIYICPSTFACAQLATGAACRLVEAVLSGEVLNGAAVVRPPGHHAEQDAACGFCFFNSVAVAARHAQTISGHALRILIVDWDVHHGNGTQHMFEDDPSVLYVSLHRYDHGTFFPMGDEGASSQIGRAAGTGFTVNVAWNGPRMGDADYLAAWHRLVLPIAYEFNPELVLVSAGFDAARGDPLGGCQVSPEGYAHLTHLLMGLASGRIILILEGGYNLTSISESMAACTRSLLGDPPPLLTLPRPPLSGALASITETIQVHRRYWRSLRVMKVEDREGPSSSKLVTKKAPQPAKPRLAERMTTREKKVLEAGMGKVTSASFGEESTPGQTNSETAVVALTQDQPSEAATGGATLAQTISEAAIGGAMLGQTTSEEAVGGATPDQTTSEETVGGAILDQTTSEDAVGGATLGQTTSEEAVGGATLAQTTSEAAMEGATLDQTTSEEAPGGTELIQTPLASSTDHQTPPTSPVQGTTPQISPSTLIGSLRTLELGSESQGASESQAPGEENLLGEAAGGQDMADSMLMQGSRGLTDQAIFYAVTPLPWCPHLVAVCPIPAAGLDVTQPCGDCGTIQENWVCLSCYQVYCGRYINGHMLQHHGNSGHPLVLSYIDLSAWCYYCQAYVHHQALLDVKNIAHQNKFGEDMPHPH

Histone deacetylase 5 = Histone deacetylase 5 (Homo sapiens, UniProt Q9UQL6); assay: Inhibition of recombinant C-terminal His-tagged human HDAC5 (656 to 1122 residues) expressed in insect cells using Boc-K(Ac)-AMC as substrate by fluorimetric assay
Sequence of Histone deacetylase 5 (Q9UQL6 whole entry, the tested form may be a part): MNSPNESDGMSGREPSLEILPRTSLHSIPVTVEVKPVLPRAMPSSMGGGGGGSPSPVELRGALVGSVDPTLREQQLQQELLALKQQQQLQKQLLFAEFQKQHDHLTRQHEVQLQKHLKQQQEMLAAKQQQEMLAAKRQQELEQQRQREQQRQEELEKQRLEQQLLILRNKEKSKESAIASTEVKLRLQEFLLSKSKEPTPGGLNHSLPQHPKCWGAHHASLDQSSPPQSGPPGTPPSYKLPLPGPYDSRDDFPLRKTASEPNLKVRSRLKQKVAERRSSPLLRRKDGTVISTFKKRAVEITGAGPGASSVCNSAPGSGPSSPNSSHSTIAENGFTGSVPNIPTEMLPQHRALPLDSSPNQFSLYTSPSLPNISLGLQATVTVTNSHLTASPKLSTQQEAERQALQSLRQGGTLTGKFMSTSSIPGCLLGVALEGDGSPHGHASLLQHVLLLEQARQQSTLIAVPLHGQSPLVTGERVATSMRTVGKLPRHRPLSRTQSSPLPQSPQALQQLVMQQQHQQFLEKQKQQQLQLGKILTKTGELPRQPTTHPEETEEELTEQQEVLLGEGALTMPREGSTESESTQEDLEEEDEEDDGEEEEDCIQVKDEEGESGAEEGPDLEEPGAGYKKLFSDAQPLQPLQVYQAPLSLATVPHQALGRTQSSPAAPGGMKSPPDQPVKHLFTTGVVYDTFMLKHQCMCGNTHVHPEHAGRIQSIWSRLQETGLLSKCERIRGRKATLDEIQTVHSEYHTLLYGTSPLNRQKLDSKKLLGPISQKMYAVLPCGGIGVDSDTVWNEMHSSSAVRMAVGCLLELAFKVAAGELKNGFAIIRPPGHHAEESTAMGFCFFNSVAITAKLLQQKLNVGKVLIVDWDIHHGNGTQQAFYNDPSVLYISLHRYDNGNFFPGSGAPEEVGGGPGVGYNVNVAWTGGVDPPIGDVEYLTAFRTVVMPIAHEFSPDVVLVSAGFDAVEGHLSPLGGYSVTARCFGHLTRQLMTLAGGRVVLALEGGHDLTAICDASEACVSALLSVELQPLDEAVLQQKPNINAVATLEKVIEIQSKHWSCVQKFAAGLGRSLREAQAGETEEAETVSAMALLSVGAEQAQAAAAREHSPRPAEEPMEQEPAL

Homo sapiens [3] = species: Homo sapiens; assay: Selectivity ratio of IC50 for human HDAC10 to IC50 for recombinant N-terminal GST-tagged human HDAC6 (1 to 1215 residues)
Danio rerio = assay: Antiangiogenic activity in zebrafish embryo assessed as effect on blood vessel development at 10 uM administered from 24 to 50 hrs post fertilization for 24 hrs and measured after 72 hrs by alkaline phosphatase assay; assay type: functional, organism-based
Method in brief: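 Zebrafish embryos exposed at 10 µM from 24–50 hpf alongside vehicle-only controls; at 72 hpf embryos stained with alkaline phosphatase to visualise blood vessels.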

[4] = Drug uptake in human A549 cells cytoplasm at 1 uM after 2 hrs by naphthalimide dye-based inverted light fluorescence confocal microscopic analysis; assay type: ADME, subcellular; conditions: a549, 2 h
Method in brief: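 A549 cells incubated 2 hours with compound at 1 µM; intracellular distribution imaged by confocal microscopy with 405 nm laser excitation, emission collected at 460–560 nm.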

Homo sapiens [5] = species: Homo sapiens; assay: Selectivity ratio of IC50 for human HDAC9 to IC50 for recombinant N-terminal GST-tagged human HDAC6 (1 to 1215 residues)
Homo sapiens [6] = species: Homo sapiens; assay: Selectivity ratio of IC50 for recombinant full length C-terminal FLAG/His-tagged human HDAC1 (1 to 482 residues) to IC50 for recombinant N-terminal GST-tagged human HDAC6 (1 to 1215 residues)
[7] = molecular target: Histone deacetylase 3/Nuclear receptor corepressor 2 (HDAC3/NCoR2) (Homo sapiens, UniProt O15379); assay type: cell-based
Sequence of Histone deacetylase 3/Nuclear receptor corepressor 2 (HDAC3/NCoR2) (O15379 whole entry): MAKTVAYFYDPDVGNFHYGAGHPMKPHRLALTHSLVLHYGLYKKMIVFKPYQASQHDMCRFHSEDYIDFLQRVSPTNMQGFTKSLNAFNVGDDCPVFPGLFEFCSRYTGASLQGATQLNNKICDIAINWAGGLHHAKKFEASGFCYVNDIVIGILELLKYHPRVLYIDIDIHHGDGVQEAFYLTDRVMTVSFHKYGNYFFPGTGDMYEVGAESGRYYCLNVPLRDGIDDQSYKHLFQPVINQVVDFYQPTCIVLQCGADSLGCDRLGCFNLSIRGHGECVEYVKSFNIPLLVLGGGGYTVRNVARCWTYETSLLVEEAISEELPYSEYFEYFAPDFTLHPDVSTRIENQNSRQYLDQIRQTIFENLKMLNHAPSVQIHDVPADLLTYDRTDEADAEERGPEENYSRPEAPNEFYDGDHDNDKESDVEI
Sequence of Histone deacetylase 3/Nuclear receptor corepressor 2 (HDAC3/NCoR2) (Q9Y618 whole entry, further chain): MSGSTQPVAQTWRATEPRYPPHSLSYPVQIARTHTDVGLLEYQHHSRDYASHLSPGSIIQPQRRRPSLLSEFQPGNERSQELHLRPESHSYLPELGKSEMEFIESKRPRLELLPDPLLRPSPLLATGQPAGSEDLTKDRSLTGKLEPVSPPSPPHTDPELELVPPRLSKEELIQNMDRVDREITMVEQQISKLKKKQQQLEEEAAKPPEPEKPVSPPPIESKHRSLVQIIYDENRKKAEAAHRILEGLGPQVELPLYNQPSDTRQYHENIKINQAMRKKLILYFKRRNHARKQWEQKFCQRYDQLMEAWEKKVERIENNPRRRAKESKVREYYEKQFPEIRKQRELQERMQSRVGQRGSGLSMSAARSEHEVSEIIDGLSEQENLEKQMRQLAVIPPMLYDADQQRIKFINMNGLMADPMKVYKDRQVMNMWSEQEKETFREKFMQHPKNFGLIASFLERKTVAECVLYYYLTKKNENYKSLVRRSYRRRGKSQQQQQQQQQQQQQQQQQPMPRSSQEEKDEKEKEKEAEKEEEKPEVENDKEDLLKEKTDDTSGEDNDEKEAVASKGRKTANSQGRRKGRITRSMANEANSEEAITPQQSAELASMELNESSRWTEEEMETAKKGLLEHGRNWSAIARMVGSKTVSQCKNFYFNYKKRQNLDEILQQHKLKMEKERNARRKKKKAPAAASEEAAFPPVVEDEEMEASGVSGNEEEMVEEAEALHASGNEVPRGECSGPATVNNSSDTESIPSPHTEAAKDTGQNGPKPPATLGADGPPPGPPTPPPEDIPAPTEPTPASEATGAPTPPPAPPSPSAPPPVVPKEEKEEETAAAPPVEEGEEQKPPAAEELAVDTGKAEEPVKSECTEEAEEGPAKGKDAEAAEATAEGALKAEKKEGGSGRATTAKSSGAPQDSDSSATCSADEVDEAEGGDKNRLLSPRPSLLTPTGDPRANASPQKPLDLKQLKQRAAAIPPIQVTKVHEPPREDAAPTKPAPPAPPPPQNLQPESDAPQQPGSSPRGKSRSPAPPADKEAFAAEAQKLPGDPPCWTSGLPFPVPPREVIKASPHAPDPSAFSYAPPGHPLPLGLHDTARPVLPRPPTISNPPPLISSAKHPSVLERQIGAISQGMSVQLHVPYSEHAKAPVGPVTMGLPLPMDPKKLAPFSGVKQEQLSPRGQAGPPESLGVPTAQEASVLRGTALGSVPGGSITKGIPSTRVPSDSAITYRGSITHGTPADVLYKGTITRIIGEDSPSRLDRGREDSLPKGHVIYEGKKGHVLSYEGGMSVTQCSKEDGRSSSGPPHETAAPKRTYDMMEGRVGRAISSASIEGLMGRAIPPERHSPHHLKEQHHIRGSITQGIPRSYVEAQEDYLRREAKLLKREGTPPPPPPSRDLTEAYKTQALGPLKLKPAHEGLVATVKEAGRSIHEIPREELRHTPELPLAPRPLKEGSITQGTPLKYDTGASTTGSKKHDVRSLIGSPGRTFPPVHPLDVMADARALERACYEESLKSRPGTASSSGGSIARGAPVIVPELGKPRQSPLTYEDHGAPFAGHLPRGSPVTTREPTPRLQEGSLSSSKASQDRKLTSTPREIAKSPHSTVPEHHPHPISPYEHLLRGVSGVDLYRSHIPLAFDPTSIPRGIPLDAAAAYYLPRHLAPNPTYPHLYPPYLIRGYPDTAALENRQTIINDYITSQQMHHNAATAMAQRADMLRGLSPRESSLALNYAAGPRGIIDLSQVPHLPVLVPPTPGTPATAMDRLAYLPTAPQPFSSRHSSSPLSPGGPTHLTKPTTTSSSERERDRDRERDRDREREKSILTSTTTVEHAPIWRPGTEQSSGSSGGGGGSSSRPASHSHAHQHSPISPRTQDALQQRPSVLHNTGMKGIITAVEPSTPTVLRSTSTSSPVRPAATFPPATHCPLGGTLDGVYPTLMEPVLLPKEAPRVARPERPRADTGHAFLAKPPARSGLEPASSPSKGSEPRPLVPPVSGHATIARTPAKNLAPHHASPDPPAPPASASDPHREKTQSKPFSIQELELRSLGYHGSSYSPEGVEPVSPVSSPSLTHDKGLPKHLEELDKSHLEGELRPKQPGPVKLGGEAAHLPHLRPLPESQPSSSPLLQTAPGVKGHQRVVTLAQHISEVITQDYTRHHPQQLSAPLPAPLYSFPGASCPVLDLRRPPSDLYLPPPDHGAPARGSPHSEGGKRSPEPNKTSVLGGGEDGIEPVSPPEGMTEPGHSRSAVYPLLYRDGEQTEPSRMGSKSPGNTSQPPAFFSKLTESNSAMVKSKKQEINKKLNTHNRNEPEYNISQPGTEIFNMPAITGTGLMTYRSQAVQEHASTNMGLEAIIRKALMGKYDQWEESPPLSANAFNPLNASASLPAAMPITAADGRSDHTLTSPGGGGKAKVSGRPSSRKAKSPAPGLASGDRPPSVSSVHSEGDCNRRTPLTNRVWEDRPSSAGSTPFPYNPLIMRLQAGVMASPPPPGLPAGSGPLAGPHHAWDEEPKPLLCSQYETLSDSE

[8] = Drug uptake in zebrafish embryo vasculature at 1 to 20 uM administered from 24 to 50 hrs post fertilization for 24 hrs and measured after 72 hrs by fluorescence microscopic analysis; assay type: ADME, Danio rerio; conditions: in vivo
Method in brief: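 Zebrafish embryos treated with 1, 10 or 20 µM from 24–50 hpf, with 0 µM controls; trunk and tail imaged at 72 hpf by fluorescence microscopy (λex 480 nm, λem 517 nm).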

| Ratio IC50 (Homo sapiens [1]) | pIC50 (Histone deacetylase 2) | pIC50 [2] | pIC50 (Histone deacetylase 5) | Ratio IC50 (Homo sapiens [3]) | Activity (Danio rerio) | Drug uptake [4] | Ratio IC50 (Homo sapiens [5]) | Ratio IC50 (Homo sapiens [6]) | pIC50 [7] | Drug uptake [8] | SMILES |
| --- | --- | --- | --- | --- | --- | --- | --- | --- | --- | --- | --- |
| 1100 | 6.38 | 8.32 | 5.28 | 67 | Active | Active | > 2000 | 120 to 123 | 6.96 | Active | CCCNc1ccc2c3c(cccc13)C(=O)N(CCCCCC(=O)NO)C2=O |
| 970 | 6.07 | 8.46 | 5.47 | 190 | Active | Active | > 2000 | 560 to 566 | 6.44 | Active | O=C(CCCCCN1C(=O)c2cccc3c(NCc4ccccc4)ccc(c23)C1=O)NO |
